Source: ChEMBL document CHEMBL1126808, “Asymmetric synthesis and biological evaluation of beta-L-(2R,5S)- and alpha-L-(2R,5R)-1,3-oxathiolane-pyrimidine and -purine nucleosides as potential anti-HIV agents” (J Med Chem, 1993)

How the values were obtained:
[1] = tested on: Human immunodeficiency virus 1; assay: Cytotoxicity against human peripheral blood mononuclear (PBM) cells […]; assay type: functional
Method in brief: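 Uninfected PHA-stimulated human PBM cells were cultured with or without drug, then aliquots were counted in trypan blue. IC50 came from a median-effect plot of dose–effect data.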

[2] = tested on: Human immunodeficiency virus; assay: Anti-HIV-1 activity against human peripheral blood mononuclear (PBM) cells infected with HIV-1 strain LAV; assay type: functional, organism-based
Method in brief: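 Mitogen-stimulated human PBM cells infected with HIV-1 LAV at MOI 0.1 (titred by limiting dilution in PBM cells). Compounds were diluted into medium from 40 mM DMSO stocks (final DMSO <0.25%) and added about 45 min after infection. Read-out was supernatant RT level. EC50 came from a median-effect plot of dose–effect data.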

Row | EC50 ([2]; Human immunodeficiency virus 1) [µM] | EC50 [2] [µM] | Compound | IC50 [1] [µM]
1 | 2.75 |  | OC[C@@H]1O[C@@H](n2cnc3c(Cl)ncnc32)CS1 | > 100
2 | 1.01 |  | Nc1ncnc2c1ncn2[C@@H]1CS[C@H](CO)O1 | > 100
3 | 121 |  | O=c1[nH]c(=O)n([C@H]2CS[C@H](CO)O2)cc1Br | > 100
4 | 0.43 |  | Nc1nc(=O)n([C@H]2CS[C@H](CO)O2)cc1F | > 100
5 | 4.4 |  | Cc1cn([C@H]2CS[C@H](CO)O2)c(=O)[nH]c1=O | > 100
6 | 0.45 |  | Cc1cn([C@H]2CS[C@H](CO)O2)c(=O)nc1N | > 100
7 | 9.8 |  | Nc1nc(Cl)c2ncn([C@@H]3CS[C@H](CO)O3)c2n1 | > 100
8 | 34.3 |  | Cc1cn([C@@H]2CS[C@H](CO)O2)c(=O)[nH]c1=O | > 100
9 | > 100 |  | OC[C@@H]1O[C@H](n2cnc3c(O)ncnc32)CS1 | > 100
10 | 42.1 |  | Nc1nc(Cl)c2ncn([C@H]3CS[C@H](CO)O3)c2n1 | > 100
11 | > 100 |  | O=c1[nH]c(=O)n([C@H]2CS[C@H](CO)O2)cc1Cl | > 100
12 | 157 |  | O=c1[nH]c(=O)n([C@H]2CS[C@H](CO)O2)cc1I | > 100
13 | 11.7 |  | O=c1ccn([C@@H]2CS[C@H](CO)O2)c(=O)[nH]1 | > 100
14 | > 100 |  | OC[C@@H]1O[C@@H](n2cnc3c(O)ncnc32)CS1 | > 100
15 | 31.8 |  | Nc1nc(=O)n([C@@H]2CS[C@H](CO)O2)cc1Cl | > 100
16 | > 100 |  | O=c1[nH]c(=O)n([C@@H]2CS[C@H](CO)O2)cc1F | > 100
17 | > 100 |  | Nc1nc(=O)n([C@H]2CS[C@H](CO)O2)cc1Br | > 100
18 | > 100 |  | O=c1[nH]c(=O)n([C@@H]2CS[C@H](CO)O2)cc1Cl | > 100
19 | 92.9 |  | O=c1[nH]c(=O)n([C@@H]2CS[C@H](CO)O2)cc1I | > 100
20 | 10.2 |  | Nc1nc(O)c2ncn([C@@H]3CS[C@H](CO)O3)c2n1 | > 100

Row | EC50 ([2]; Human immunodeficiency virus 1) [µM] | EC50 [2] [µM] | Compound | IC50 [1] [µM]
21 | 15 |  | CNc1ncnc2c1ncn2[C@@H]1CS[C@H](CO)O1 | > 100
22 | 1.44 |  | OC[C@@H]1O[C@H](n2cnc3c(Cl)ncnc32)CS1 | > 100
23 | 13 |  | CNc1ncnc2c1ncn2[C@H]1CS[C@H](CO)O1 | > 100
24 | 78.9 |  | Nc1ncnc2c1ncn2[C@H]1CS[C@H](CO)O1 | > 100
25 | 16.3 |  | Nc1nc(F)nc2c1ncn2[C@@H]1CS[C@H](CO)O1 | > 100
26 | 0.14 |  | Nc1nc(=O)n([C@@H]2CS[C@H](CO)O2)cc1I | > 100
27 | 2.51 |  | Nc1nc(=O)n([C@@H]2CS[C@H](CO)O2)cc1Br | > 100
28 | > 100 |  | O=c1[nH]c(=O)n([C@H]2CS[C@H](CO)O2)cc1F | > 100
29 | 15.8 |  | Nc1nc(F)nc2c1ncn2[C@H]1CS[C@H](CO)O1 | > 100
30 | 1.9 |  | Cc1cn([C@@H]2CS[C@H](CO)O2)c(=O)nc1N | > 100
31 | 32.8 |  | O=c1ccn([C@H]2CS[C@H](CO)O2)c(=O)[nH]1 | > 100
32 | > 100 |  | O=c1[nH]c(=O)n([C@@H]2CS[C@H](CO)O2)cc1Br | > 100
33 | > 100 |  | Nc1nc(=O)n([C@H]2CS[C@H](CO)O2)cc1I | > 100
34 | > 100 |  | Nc1nc(O)c2ncn([C@H]3CS[C@H](CO)O3)c2n1 | > 100
35 | > 100 |  | Nc1nc(=O)n([C@H]2CS[C@H](CO)O2)cc1Cl | > 100
36 |  | 0.0018 | Nc1ccn([C@@H]2CS[C@H](CO)O2)c(=O)n1 (stereo in doubt; 13) [LAMIVUDINE] | 
37 |  | 10.1 | Nc1ccn([C@@H]2CS[C@H](CO)O2)c(=O)n1 (stereo in doubt; 14) [LAMIVUDINE] | > 100
38 |  | 0.21 | Nc1ccn([C@@H]2CS[C@H](CO)O2)c(=O)n1 (stereo in doubt; form 1) [LAMIVUDINE] | 
39 |  | 0.06 | Nc1ccn([C@@H]2CS[C@H](CO)O2)c(=O)n1 (stereo in doubt; form 2) [LAMIVUDINE] | 
40 | 0.0013 |  | Nc1nc(=O)n([C@@H]2CS[C@H](CO)O2)cc1F [EMTRICITABINE] | > 100

Row | Compound | EC50 ([2]; Human immunodeficiency virus 1) [µM] | EC50 [2] [µM] | IC50 [1] [µM]
41 | Cc1cn([C@H]2C[C@H](N=[N+]=[N-])[C@@H](CO)O2)c(=O)[nH]c1=O [ZIDOVUDINE] | 0.004 |  | > 100
